Results pooled from the literature.
Each line is one published result; the experiments were not run side by side.
Target: Beta-1 adrenergic receptor (ADRB1, Homo sapiens, UniProt P08588)
Concentration: 10 µM

Structure (SMILES)	test	inhibition
CCCNc1nc2ccccc2n1Cc1ccc(Cl)cc1	ligand displacement	19.5%
Ic1cccc2cnccc12	ligand displacement, radioligand	2%
Oc1cccc(Nc2nc(-c3ccc(F)cc3F)cs2)c1	cell-free assay	-36.5%
N#Cc1cc(Cn2c(N3CCCC3)nc3ccccc32)ccc1F	ligand displacement	-9.19%
O=C1N=C(N2CCCCN2)S/C1=C\c1ccc(F)cc1O	ligand displacement, radioligand	< 10%
NS(=O)(=O)c1cc(NC(=O)C2(c3ccccc3Cl)CC2)ccc1Oc1cccc(Cl)c1	cell-free assay	-3.09%
O=C(Nc1ccc(S(=O)(=O)N2CCC(Cl)CC2)cc1)c1ccc([N+](=O)[O-])o1	ligand displacement, radioligand	1%
O=C(c1ccc(F)cc1)N(Cc1ccccc1)C1CCCCC1	cell-free assay	4%
CCN(CC)c1ccc(C2Nc3ccc(C(=O)c4ccccc4)cc3NC3=C2C(=O)CC(C)(C)C3)cc1 (centres unmarked)	ligand displacement, radioligand	-1%
CCN(Cc1ccccc1C(F)(F)F)C(=O)C1CCN(S(=O)(=O)c2ccc3[nH]ncc3c2)CC1	ligand displacement, radioligand	3%
C[C@H](c1ccc(F)cc1)N(Cc1ccc(Cl)c(C(=O)O)c1)C(=O)c1cnc2ccccc2c1	cell-free assay	-0.35%
